miR-122 sensor – blocks miR-122 activity in Huh7 sensor cells | Huh7 miR-122 Renilla luciferase sensor, 48 h; neutral wells = 0, positive control = 100 | activation (reporter increase), % at 12.5 µM | actives 0.3% (n = 340,000);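 active = mean replicate activation score at least 90 and every replicate individually at or above 90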;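 note: higher luciferase means less miR-122 activity so hits act as miR-122 inhibitors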
CAL PDZ FP-1 – inhibitors of human CAL PDZ peptide binding; Q9HD26; purified CAL PDZ, TMR-peptide fluorescence polarization, 1 h; inhibition, % at 20 µM; actives 0.02% (n = 330,000); AID 504414;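 active = highest replicate inhibition of at least 40%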;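 note: plate controls were DMSO neutral control wells for no effect and unlabeled competitor peptide control wells for full effect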
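System: purified tagged CAL PDZ domain construct (CerCALP). Schedule: 1 h incubation at room temperature before polarization reading. Medium: 25 mM sodium phosphate pH 7.4, 150 mM NaCl, TCEP, IgG, Thesit. Read-out: percent inhibition from loss of millipolarization. Measured by: FP readout, S and P plane fluorescence. Probe or stimulus: fluorescent TMR peptide probe.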
PvdQ acylase – P. aeruginosa PvdQ acylase inhibition. inhibition, % at 10 µM. purified PvdQ acylase, fluorescence plate reader. actives 0.063% (n = 340,000). AID 488965; in the data active = inhibition above about 30%, passing the limit was not always enough;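 note: 0% = vehicle neutral wells and 100% = reference inhibitor wells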
CAL PDZ FP-2 – blocks peptide binding to the human CAL PDZ domain. purified CAL PDZ, TMR-peptide fluorescence polarization, 1 h. AID 602252. inhibition, % at 24.9 µM. Q9HD26. actives 0.92% (n = 300,000);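 active = mean inhibition of at least 30% with at least half of replicates also reaching 30%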;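 note: 0% = DMSO neutral control and 100% = excess unlabeled competitor peptide PRC23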
Numbers without * were called inactive; x = no result given; + = active, no number; [ ] = dose if it differs, or a comment. This is a sample that favours compounds with a hit; in the whole collection about 0.95% have one here.

SMILES | miR-122 sensor | CAL PDZ FP-1 | PvdQ acylase | CAL PDZ FP-2
O=C(N=C1SC2CS(=O)(=O)CC2N1c1ccccc1)C1CC1 (stereo not given) | -7 | -1 | -8 | -2
Cc1cc(Nc2ccccc2)nc(-c2ccccc2O)n1 | 2 | 0 | -10 | 1
Cc1ccnc(NS(=O)(=O)c2ccc(NC(=O)CN3C(=O)c4ccccc4S3(=O)=O)cc2)n1 | -4 | -1 | -9 | -4
Cc1ccccc1C(=O)c1ccccc1C(=O)c1ccccc1 | 5 | 0 | -8 | 86*
O=C(Nc1ccccc1Oc1ccsc1C(=O)O)c1ccccc1F | x | -1 | 7 | -1
CC(=O)Nc1ccccc1NC(=O)C/C(C)=N/NC(=O)c1ccc([N+](=O)[O-])c(Cl)c1 | -10 | -1 | -7 | 30*
O=C(Nc1ccccc1)c1ccc(S(=O)(=O)NCc2ccco2)cc1 | 26 | -1 | -3 | 39*
O=[N+]([O-])c1ccccc1N/N=C1\CC2CC=CC12 (stereo not given) | x | -3 | 58* | -3
C[C@@H]1CN([C@@H](C)CO)C(=O)c2cccc(NC(=O)C3CC3)c2O[C@@H]1CN(C)Cc1ccc(Cl)c(Cl)c1 | 8[16.7 µM] | x | x | x
C[C@H](O)C#Cc1ccc2c(c1)O[C@H](CN(C)C(=O)Nc1ccccc1)[C@H](C)CN([C@H](C)CO)S2(=O)=O | 12[16.7 µM] | x | x | x
O=C(NCCc1ccccc1F)c1ccc2c(c1)OCCO2 | -6 | -1 | -13 | 47*
Cc1cc(C)c(S(=O)(=O)Nc2ccc3c4c(cccc24)CC3)c(C)c1 | 111* | -5 | 2 | 0
Cc1cc(NC(=O)CSc2nnc(-c3ccncc3)n2C)n(-c2ccccc2)n1 | -3 | 0 | -17 | 77*
O=C(OCC(=O)N1CCN(C(=O)c2ccco2)CC1)c1cncc(Br)c1 | -10 | 1 | -20 | 36*
CC(=O)n1cc(/C=N/NC(=O)c2ccccc2Cl)c2ccccc21 | 0 | -1 | -9 | 68*
O=C(Cn1cnc([N+](=O)[O-])n1)N/N=C/c1ccc2ccccc2c1 | x | -3 | -5 | -4
CC1(c2ccc3c(c2)OCO3)NC(=O)N(CC(=O)Nc2ccccc2[N+](=O)[O-])C1=O (stereo not given) | -10 | -1 | -9 | 46*
Cc1nc(-c2ccccc2)sc1C1(C)CC(c2ccc(C#N)cc2)=NO1 (stereo not given) | -1 | -2 | -19 | -2
O=[N+]([O-])c1cc(S(=O)(=O)Nc2ccc(Cl)cc2)ccc1N/N=C/c1ccncc1 | 279* | -1 | 3 | -2
CCc1nnc(NS(=O)(=O)c2ccc(NC(=O)c3ccccc3)cc2)s1 | 18 | -1 | 5 | -5
COCCNC(=O)C1(C)CCN(Cc2ccccc2C#N)C1 (stereo not given) | -4 | x | x | x
COc1ccc(S(=O)(=O)N2CCCCCC2)cc1C(=O)OC(C)C(N)=O (stereo not given) | -21 | 0 | -12 | +
CC(=O)N1c2ccc(S(=O)(=O)N3CCCCC3)cc2CC1C(=O)NCc1ccccc1C (stereo not given) | -2 | -1 | -13 | 39*
Cc1cccc(C)c1NC(=S)NC(C)CCc1ccccc1 (stereo not given) | 100* | -1 | 7 | x
O=C(CN1CCCc2ccccc21)NC(=O)NC1CCCCC1 | x | -1 | -2 | 82*
SMILES | miR-122 sensor | CAL PDZ FP-1 | PvdQ acylase | CAL PDZ FP-2
O=C(CSc1nnc(-c2ccc(Br)cc2)n1C1CCCCC1)N1CCCC1 | -3 | -1 | -12 | 56*
Cc1ccc(S(=O)(=O)c2c(N)n(Cc3ccco3)c3nc4ccccc4nc23)cc1 | 121* | -2 | -22 | -1
Cc1ccc(S(=O)(=O)N2CCN(C(=O)c3cc(S(=O)(=O)N(C)C)ccc3N3CCCC3)CC2)c(C)c1 | 19 | -1 | -10 | -1
Cc1ccc(C(=O)Nc2ncc(C)s2)o1 | 11 | -3 | -12 | x
CCC(=O)N1C[C@@H](C)[C@H](OC)CN(C)C(=O)c2ccc(NC(=O)c3ccc(F)cc3)cc2OC[C@H]1C | 4[16.7 µM] | x | x | x
CCOc1cc(-c2nnc(NC(=O)c3ccco3)o2)cc(OCC)c1OCC | 3 | 0 | 2 | -2
CN(CC1COc2ccccc2O1)C(=O)c1cc(COc2c(F)cccc2F)on1 (stereo not given) | -1 | -1 | -1 | 57*
CCCCCCC(=O)Oc1cccc(C2=CC(=O)CC(C)(C)C2=O)c1 | 1 | x | x | x
Cc1ccc2nc(SCC(=O)NC3CCCc4ccccc43)[nH]c2c1 (stereo not given) | x | -1 | -12 | 84*
COC(=O)c1ccccc1NC(=O)CSc1nncn1-c1cccnc1 | x | -3 | -1 | -5
O=[N+]([O-])c1nn(-c2ccccc2)n(O)c1=NCc1ccc2c(c1)OCO2 | -4 | -1 | 0 | -6
C#CCN(C(=O)c1ccc(OC2CCN(Cc3ccccn3)CC2)cc1)C1CCCCC1 | -7 | 1 | -13 | 55*
CCOC(=O)Cc1csc(N(C)C)n1 | -9 | 0 | -14 | 2
CCC(=O)c1ccc(N2CCOCC2)c(F)c1 | 2 | -2 | -2 | 2
c1ccc(C(c2nnnn2Cc2ccco2)N2CCN(c3nc4ccccc4s3)CC2)cc1 (stereo not given) | 0 | -1 | -12 | -2
Cc1ccc(-c2nnc(SCC(=O)N3c4ccccc4NC(=O)C3(C)C)n2N)cc1 | 2 | -1 | -18 | 2
CCN1CCN(S(=O)(=O)CC2(C)C3CCC2(C)C(=O)C3Br)CC1 (stereo not given) | x | 0 | -7 | 41*
O=S(=O)(NCCOCC(F)(F)C(F)F)c1ccc2oc3ccccc3c2c1 | 107* | x | -6 | -2
COc1cccc(CNS(=O)(=O)c2ccc3c(c2)CC(C)N3C(=O)C2CC2)c1 (stereo not given) | 0 | -2 | -13 | -3
CCOC(=O)C1(CCOc2ccccc2)CCN(Cc2ccc(C)o2)CC1 | x | -1 | -13 | 53*
Cc1nnc(SCC(=O)NC(C)(C)C)n1NCc1ccc(Cl)cc1 | x | 0 | -12 | 5
O=C(Cc1cccc2ccccc12)Nc1ccc(OC(F)F)c(Cl)c1 | 94* | -1 | -12 | 0
O=C(C[C@H]1CC[C@@H]2[C@H](COC[C@H](O)CN2CC2CCOCC2)O1)NCC1CC1 | 7[16.7 µM] | x | x | x
COc1ccccc1CNc1ccc2nnc(CCNC(=O)c3ccccc3)n2n1 | x | -2 | -11 | 54*
CCOc1cc(C(=S)N2CCN(C)CC2)ccc1OCC(=O)N1CCOCC1 | -1 | -1 | -11 | 31*
SMILES | miR-122 sensor | CAL PDZ FP-1 | PvdQ acylase | CAL PDZ FP-2
Oc1ccccc1Nc1ccccn1 | 7 | x | -11 | -5
O=C1N=C(N2CCN(c3ccccc3)CC2)S/C1=C/c1cccs1 | x | -5 | -7 | -4
COc1ccc(OC)c(N(CC(=O)NCc2ccccc2)S(=O)(=O)c2ccc(OC)c(OC)c2)c1 | -5 | -1 | -10 | -2
O=C(Nc1nc2c(Br)cc(Br)cc2c(=O)s1)C1CCC1 | x | -1 | -17 | 37*
CCOC(=O)C(=O)Cc1nc(OCc2ccccc2)cc(OCc2ccccc2)n1 | x | 0 | 12 | 0
C[C@H](CO)N1C[C@H](C)[C@@H](CN(C)Cc2ccc(Cl)c(Cl)c2)Oc2c(NC(=O)C3CC3)cccc2C1=O | 114*[16.7 µM] | 0 | -17 | -6
Cc1ccc(S(=O)(=O)N2CCOC2CNC(=O)C(=O)NCCc2ccccc2)cc1 (stereo not given) | 6 | -1 | -6 | 33*
COc1ccc(OCC(O)CNC(=O)c2ccc(OC)cc2)cc1 (stereo not given) | x | -1 | -5 | -1
CCOC(=O)c1c(C)[nH]c(C(=O)CN2C(=O)NC3(CCCC3)C2=O)c1C | x | -1 | 0 | -2
CCCN(CC(=O)Nc1ccccc1OC)C(=O)CSC(=S)N1CCCC1 | -1 | 0 | -5 | 60*
CC(C(=O)NC1CCCc2ccccc21)N1CCN(Cc2ccc3c(c2)OCO3)CC1 (stereo not given) | -4 | -3 | -14 | -4

Compound activity (PubChem BioAssay)
